Results taken from PMC10441411 (bioRxiv, 2023).
Peptide text beside a SMILES is read from it. * marks the point of attachment. Cbz = O=C(OCc1ccccc1)*

Assays:
[1] = molecular target: NR4A1 (Homo sapiens, UniProt P22736); assay: NR4A1 degradation in human cell lines by immunoblotting; type: cell-based; conditions: CHL-1 cells
In short: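 CHL-1 and A375 human melanoma cells were grown in DMEM with 10% FBS and penicillin/streptomycin. Screening used 250 nM test compound for 16 h, read by immunoblot plus densitometry (n=2). A 16 h dose series gave the 50% degradation concentration. For pathway tests, CHL-1 were pretreated 10 min with 0.5 μM MG132 or 10 μM VHL 032, then exposed 16 h to DMSO or 500 nM. Lysates were made in RIPA with DTT.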

[2] = tested on: MC38 colon adenocarcinoma; assay: MC38 colon cancer syngeneic tumor growth; type: in vivo, mouse; conditions: WT mice; 1.8 mg/kg NR-V04 or 0.75 mg/kg celastrol i.p. twice a week from day 7
In short: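 Mouse MC38 or Yummer1.7 cells (5 × 10^5) in PBS injected s.c. into 7–9-week-old WT or NSG hosts. Dosing started day 7 once tumors were palpable: test compound 1.8 mg/kg i.p. twice weekly, with celastrol 0.75 mg/kg (1.67 μmol/kg) in MC38 only. Vehicle was 50% phosal PG/45% miglyol 810N/5% polysorbate 80. Tumors were grown to 2 cm diameter endpoint.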

[3] = tested on: B16F10 melanoma; assay: B16F10 melanoma syngeneic tumor growth; type: in vivo, mouse; conditions: WT mice; 1.8 mg/kg NR-V04 or 0.75 mg/kg celastrol i.p. twice a week from day 7
[4] = molecular target: NR4A1; conditions: read-out: binding affinity of celastrol to NR4A1 (Kd); cited from earlier work
[5] = tested on: NR4A1 mRNA; assay: NR4A1 mRNA by qPCR in CHL-1 cells; type: cell-based, human; conditions: 500 nM, time course, ACTB control

Chain of NR4A1 (Homo sapiens, UniProt P22736) (P22736 whole entry): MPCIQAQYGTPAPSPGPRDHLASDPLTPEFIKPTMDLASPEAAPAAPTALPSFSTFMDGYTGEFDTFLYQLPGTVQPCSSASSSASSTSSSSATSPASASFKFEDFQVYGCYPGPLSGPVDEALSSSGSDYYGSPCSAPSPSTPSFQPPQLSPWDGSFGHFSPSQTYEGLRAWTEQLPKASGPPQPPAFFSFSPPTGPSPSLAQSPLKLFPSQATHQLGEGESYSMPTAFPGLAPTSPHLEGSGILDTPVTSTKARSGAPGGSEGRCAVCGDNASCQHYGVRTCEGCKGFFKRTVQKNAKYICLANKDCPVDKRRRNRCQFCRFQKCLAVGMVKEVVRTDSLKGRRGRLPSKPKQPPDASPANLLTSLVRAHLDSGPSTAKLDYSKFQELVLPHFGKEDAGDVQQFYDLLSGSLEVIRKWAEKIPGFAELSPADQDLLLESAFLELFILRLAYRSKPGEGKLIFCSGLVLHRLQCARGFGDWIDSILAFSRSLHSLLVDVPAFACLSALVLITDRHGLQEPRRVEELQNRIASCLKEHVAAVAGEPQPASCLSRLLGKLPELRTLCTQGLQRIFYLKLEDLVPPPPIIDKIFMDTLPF

CC(=O)N[C@H](C(=O)N1C[C@H](O)C[C@H]1C(=O)NCc1ccc(-c2scnc2C)cc1)C(C)(C)C [VHL-032]
effect of pretreatment on NR-V04-induced degradation of NR4A1 ([1]; 10 μM VHL 032 10 minutes, then 500 nM NR-V04 16 hours): prevented

CC1=C(O)C(=O)C=C2C1=CC=C1[C@@]2(C)CC[C@@]2(C)[C@@H]3C[C@](C)(C(=O)O)CC[C@]3(C)CC[C@]12C [celastrol]
tumor growth, MC38 model [2]: failed to inhibit tumor growth
tumor growth, B16F10 melanoma [3]: increased growth
NR4A1 protein level, initial screening ([1]; 250 nM, 16 hours, immunoblotting and densitometry): did not alter
NR4A1 protein level ([1]; 16 hours, dose series): did not change
Kd [4]: 0.29 µM
NR4A1 mRNA level [5]: increase in NR4A1 mRNA levels after 2 hrs

CC(C)C[C@@H](C=O)NC(=O)[C@H](CC(C)C)NC(=O)[C@H](CC(C)C)NC(=O)OCc1ccccc1 [MG132] (Cbz-Leu-Leu-Leu-aldehyde)
effect of pretreatment on NR-V04-reduced NR4A1 protein level ([1]; 0.5 μM MG132 10 minutes, then 500 nM NR-V04 16 hours): effectively rescued
